{"source": "ChEMBL document CHEMBL2203116", "about": "“Synthesis and evaluation of novel carbon-11 labeled oxopurine analogues for positron emission tomography imaging of translocator protein (18 kDa) in peripheral organs” (J Med Chem, 2011)", "key": {"[1]": {"system": "Heart", "assay": "Drug uptake in Sprague-Dawley rat heart at 0.15 nmol, iv pretreated with unlabeled (R)-PK11195 by PET scanning", "format": "ADME, organism-based", "settings": "in vivo; call rule not given here", "procedure,_shortened": "(§1)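 Isoflurane-anesthetized Sprague-Dawley rats underwent 30-min PET after iv [11C]radioligand, with unlabeled blocker given iv 1 min before tracer. Blockers were (R)-PK11195 at 3.0 mg/kg or AC-5216 at 1.0 mg/kg in 300 μL saline with 10% ethanol and 5% polysorbate 80. Regional uptake was decay-corrected SUV (n = 4).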"}, "[2]": {"system": "Heart", "assay": "Drug uptake in Sprague-Dawley rat heart at 0.15 nmol, iv pretreated with unlabeled AC-5216 by PET scanning", "format": "ADME, organism-based", "settings": "in vivo", "procedure,_shortened": "as §1"}, "[3]": {"system": "Kidney", "assay": "Drug uptake in Sprague-Dawley rat kidney at 0.15 nmol, iv pretreated with unlabeled AC-5216 by PET scanning", "format": "ADME, organism-based", "settings": "in vivo", "procedure,_shortened": "(§2)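 Male Sprague-Dawley rats (6–8 weeks old), isoflurane-anesthetized, prone. ROIs on lung, heart, kidney, liver, small intestine and cardiac blood pool. Uptake decay-corrected to injection time and expressed as SUV (body-weight normalized). n = 4, mean ± SD.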"}, "[4]": {"system": "Liver", "assay": "Drug uptake in Sprague-Dawley rat liver at 0.15 nmol, iv pretreated with unlabeled (R)-PK11195 measured after 27.5 mins by PET scanning relative to control", "format": "ADME, organism-based", "settings": "in vivo", "procedure,_shortened": "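Male Sprague-Dawley rats, 6-8 weeks old, under isoflurane, prone. An unlabeled TSPO blocking ligand (3.0 mg/kg) was injected 1 min before the iv radioligand (16-18 MBq/200 μL). A liver ROI was decay-corrected and expressed as SUV normalized to injected activity and body weight. The 27.5-min value was compared with unblocked controls; n = 4.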"}, "[5]": {"system": "Liver", "assay": "Drug uptake in Sprague-Dawley rat liver at 0.15 nmol, iv pretreated with unlabeled AC-5216 measured after 27.5 mins by PET scanning relative to control", "format": "ADME, organism-based", "settings": "in vivo", "procedure,_shortened": "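Male Sprague-Dawley rats, 6-8 weeks, isoflurane-anesthetized. A blocking TSPO ligand (1.0 mg/kg, in 300 μL saline with 10% ethanol and 5% polysorbate 80) was injected 1 min before iv radioligand (16-18 MBq/200 μL). Liver ROI as decay-corrected SUV (injected activity, body weight), 27.5-min value versus controls; n = 4.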"}, "[6]": {"assay": "Metabolic stability in Sprague-Dawley rat lung assessed as unchanged compound at 0.32 nmol, iv after 30 mins by analytical radio- HPLC", "format": "ADME, organism-based", "settings": "read-out: Stability"}, "[7]": {"assay": "Metabolic stability in Sprague-Dawley rat kidney assessed as unchanged compound at 0.32 nmol, iv after 30 mins by analytical radio- HPLC", "format": "ADME, organism-based", "settings": "read-out: Stability", "procedure,_shortened": "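Rats (n = 3) given radioligand iv (37 MBq/100 μL, 0.32 nmol) and killed at 30 min. Heart and kidney homogenized in ice-cold MeCN/H2O 4/6, centrifuged 15000 rpm for 1 min at 4 °C. Supernatant run on analytical radio-HPLC (C18, MeCN/H2O 4/6). Percent parent = parent peak area over total peak areas, decay-corrected. Mean ± SD.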"}, "[8]": {"assay": "Metabolic stability in Sprague-Dawley rat liver assessed as unchanged compound at 0.32 nmol, iv after 30 mins by analytical radio- HPLC", "format": "ADME, organism-based", "settings": "read-out: Stability"}, "[9]": {"assay": "Metabolic stability in Sprague-Dawley rat plasma assessed as unchanged compound at 0.32 nmol, iv after 30 mins by analytical radio- HPLC", "format": "ADME, organism-based", "settings": "read-out: Stability"}, "[10]": {"system": "Blood", "assay": "Biodistribution in LPS-treated Sprague-Dawley rat blood at 0.19 nmol, iv by gamma counting", "format": "ADME, organism-based", "settings": "in vivo", "procedure,_shortened": "(§3)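 Male Sprague-Dawley rats were given intratracheal LPS (E. coli O127:B8, 5.0 mg/kg in 50 μL saline) or 50 μL saline vehicle 24 h before tracer. [11C]Radioligand (16 MBq/200 μL, 0.19 nmol) in saline was injected via the tail vein. Rats were killed at 30 min (n = 4 per group). Tissues were weighed and gamma-counted, expressed as decay-corrected %ID/g.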"}, "[11]": {"system": "Brain", "assay": "Biodistribution in LPS-treated Sprague-Dawley rat brain at 0.19 nmol, iv by gamma counting", "format": "ADME, organism-based", "settings": "in vivo", "procedure,_shortened": "as §3"}, "[12]": {"system": "Lung", "assay": "Biodistribution in LPS-treated Sprague-Dawley rat lung at 0.19 nmol, iv by gamma counting", "format": "ADME, organism-based", "settings": "in vivo", "procedure,_shortened": "as §3"}, "[13]": {"system": "Liver", "assay": "Biodistribution in LPS-treated Sprague-Dawley rat liver at 0.19 nmol, iv by gamma counting", "format": "ADME, organism-based", "settings": "in vivo", "procedure,_shortened": "as §3"}, "[14]": {"system": "Spleen", "assay": "Biodistribution in LPS-treated Sprague-Dawley rat spleen at 0.19 nmol, iv by gamma counting", "format": "ADME, organism-based", "settings": "in vivo", "procedure,_shortened": "as §3"}, "[15]": {"system": "Pancreas", "assay": "Biodistribution in LPS-treated Sprague-Dawley rat pancreas at 0.19 nmol, iv by gamma counting", "format": "ADME, organism-based", "settings": "in vivo", "procedure,_shortened": "as §3"}, "[16]": {"system": "Adrenal", "assay": "Biodistribution in LPS-treated Sprague-Dawley rat adrenal at 0.19 nmol, iv by gamma counting", "format": "ADME, organism-based, Adrenal tissue", "settings": "in vivo", "procedure,_shortened": "as §3"}, "[17]": {"system": "Rattus norvegicus", "assay": "Biodistribution in LPS-treated Sprague-Dawley rat small intestine at 0.19 nmol, iv by gamma counting", "format": "ADME, organism-based", "settings": "in vivo", "procedure,_shortened": "as §3"}, "[18]": {"system": "Muscle tissue", "assay": "Biodistribution in LPS-treated Sprague-Dawley rat muscle at 0.19 nmol, iv by gamma counting", "format": "ADME, organism-based", "settings": "in vivo", "procedure,_shortened": "as §3"}, "[19]": {"system": "Lung", "assay": "Biodistribution in Sprague-Dawley rat lung at 0.19 nmol, iv by gamma counting", "format": "ADME, organism-based", "settings": "in vivo", "procedure,_shortened": "as §3"}, "[20]": {"system": "Pancreas", "assay": "Biodistribution in Sprague-Dawley rat pancreas at 0.19 nmol, iv by gamma counting", "format": "ADME, organism-based", "settings": "in vivo", "procedure,_shortened": "as §3"}, "[21]": {"system": "Adrenal", "assay": "Biodistribution in Sprague-Dawley rat adrenal at 0.19 nmol, iv by gamma counting", "format": "ADME, organism-based, Adrenal tissue", "settings": "in vivo", "procedure,_shortened": "as §3"}, "[22]": {"system": "Rattus norvegicus", "assay": "Biodistribution in Sprague-Dawley rat small intestine at 0.19 nmol, iv by gamma counting", "format": "ADME, organism-based", "settings": "in vivo", "procedure,_shortened": "as §3"}, "[23]": {"system": "Liver", "assay": "Drug uptake in Sprague-Dawley rat liver at 0.15 nmol, iv after 27.5 mins by PET scanning", "format": "ADME, organism-based", "settings": "in vivo", "procedure,_shortened": "as §2"}, "[24]": {"system": "Heart", "assay": "Drug uptake in Sprague-Dawley rat heart at 0.15 nmol, iv up to 30 mins by PET scanning", "format": "ADME, organism-based", "settings": "in vivo, 0.5 h", "procedure,_shortened": "(§4)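 Isoflurane-anesthetized male Sprague-Dawley rats lay prone and received an iv bolus of [11C]radioligand in 200 μL. 3D list-mode emission scans ran 30 min from injection. Regions of interest were drawn on the organs and cardiac blood pool. Uptake was decay-corrected to injection time and expressed as SUV (normalized to injected radioactivity and body weight). Values are mean of n = 4.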"}, "[25]": {"system": "Kidney", "assay": "Drug uptake in Sprague-Dawley rat kidney at 0.15 nmol, iv up to 30 mins by PET scanning", "format": "ADME, organism-based", "settings": "in vivo, 0.5 h", "procedure,_shortened": "as §2"}, "[26]": {"system": "Liver", "assay": "Drug uptake in Sprague-Dawley rat liver at 0.15 nmol, iv up to 30 mins by PET scanning", "format": "ADME, organism-based", "settings": "in vivo, 0.5 h", "procedure,_shortened": "as §2"}, "[27]": {"system": "Blood", "assay": "Drug uptake in Sprague-Dawley rat cardiac blood pool at 0.15 nmol, iv up to 30 mins by PET scanning", "format": "ADME, organism-based", "settings": "in vivo, 0.5 h", "procedure,_shortened": "as §4"}, "[28]": {"system": "Intestine", "assay": "Drug uptake in Sprague-Dawley rat small intestine at 0.15 nmol, iv up to 30 mins by PET scanning", "format": "ADME, organism-based", "settings": "in vivo, 0.5 h", "procedure,_shortened": "as §2"}, "[29]": {"system": "Lung", "assay": "Drug uptake in Sprague-Dawley rat lung at 0.15 nmol, iv after 2 mins by PET scanning", "format": "ADME, organism-based", "settings": "in vivo", "procedure,_shortened": "as §2"}, "[30]": {"system": "Heart", "assay": "Drug uptake in Sprague-Dawley rat heart at 0.15 nmol, iv after 2 mins by PET scanning", "format": "ADME, organism-based", "settings": "in vivo", "procedure,_shortened": "as §4"}, "[31]": {"system": "Kidney", "assay": "Drug uptake in Sprague-Dawley rat kidney at 0.15 nmol, iv after 2 mins by PET scanning", "format": "ADME, organism-based", "settings": "in vivo", "procedure,_shortened": "as §2"}, "[32]": {"system": "Blood", "assay": "Drug uptake in Sprague-Dawley rat cardiac blood pool at 0.15 nmol, iv after 2 mins by PET scanning", "format": "ADME, organism-based", "settings": "in vivo", "procedure,_shortened": "as §4"}, "[33]": {"system": "Lung", "assay": "Drug uptake in Sprague-Dawley rat lung at 0.15 nmol, iv after 27.5 mins by PET scanning", "format": "ADME, organism-based", "settings": "in vivo", "procedure,_shortened": "as §2"}, "[34]": {"system": "Heart", "assay": "Drug uptake in Sprague-Dawley rat heart at 0.15 nmol, iv after 27.5 mins by PET scanning", "format": "ADME, organism-based", "settings": "in vivo", "procedure,_shortened": "as §4"}}, "data": [{"smiles": "CCN(Cc1ccncc1)C(=O)Cn1c(=O)n([11CH3])c2cnc(-c3ccccc3)nc21", "values": [{"measurement": "Drug uptake", "setting": "[1]", "value": "Not Active"}, {"measurement": "Drug uptake", "setting": "[2]", "value": "Not Active"}, {"measurement": "Drug uptake", "setting": "[3]", "value": "Not Active"}, {"measurement": "fold change (FC)", "setting": "[4]", "value": 1.5}, {"measurement": "fold change (FC)", "setting": "[5]", "value": 1.5}, {"measurement": "remaining at 0.5 h", "setting": "[6]", "value": 92.1, "unit": "%"}, {"measurement": "remaining at 0.5 h", "setting": "[7]", "value": 94.7, "unit": "%"}, {"measurement": "remaining at 0.5 h", "setting": "[8]", "value": 43.6, "unit": "%"}, {"measurement": "remaining at 0.5 h", "setting": "[9]", "value": 23.4, "unit": "%"}, {"measurement": "Drug uptake", "setting": "[10]", "value": 0.08, "unit": "% ID/g"}, {"measurement": "Drug uptake", "setting": "[11]", "value": 0.02, "unit": "% ID/g"}, {"measurement": "Drug uptake", "setting": "[12]", "value": 3.54, "unit": "% ID/g"}, {"measurement": "Drug uptake", "setting": "[13]", "value": 1.03, "unit": "% ID/g"}, {"measurement": "Drug uptake", "setting": "[14]", "value": 1.88, "unit": "% ID/g"}, {"measurement": "Drug uptake", "setting": "[15]", "value": 0.37, "unit": "% ID/g"}, {"measurement": "Drug uptake", "setting": "[16]", "value": 5.27, "unit": "% ID/g"}, {"measurement": "Drug uptake", "setting": "[17]", "value": 2.68, "unit": "% ID/g"}, {"measurement": "Drug uptake", "setting": "[18]", "value": 0.1, "unit": "% ID/g"}, {"measurement": "Drug uptake", "setting": "[19]", "value": 1.65, "unit": "% ID/g"}, {"measurement": "Drug uptake", "setting": "[20]", "value": 0.38, "unit": "% ID/g"}, {"measurement": "Drug uptake", "setting": "[21]", "value": 7.49, "unit": "% ID/g"}, {"measurement": "Drug uptake", "setting": "[22]", "value": 1.57, "unit": "% ID/g"}, {"measurement": "SUV", "setting": "[23]", "value": 0.5}, {"measurement": "Drug uptake", "setting": "[24]", "value": "Active"}, {"measurement": "Drug uptake", "setting": "[25]", "value": "Active"}, {"measurement": "Drug uptake", "setting": "[26]", "value": "Active"}, {"measurement": "Drug uptake", "setting": "[27]", "value": "Active"}, {"measurement": "Drug uptake", "setting": "[28]", "value": "Active"}, {"measurement": "SUV", "setting": "[29]", "value": 3.4}, {"measurement": "SUV", "setting": "[30]", "value": 4.6}, {"measurement": "SUV", "setting": "[31]", "value": 3.3}, {"measurement": "SUV", "setting": "[32]", "value": 3}, {"measurement": "SUV", "setting": "[33]", "value": 0.5}, {"measurement": "SUV", "setting": "[34]", "value": 0.9}]}]}
